In ChEMBL document CHEMBL1123867, “Anticonvulsant O-alkyl sulfamates. 2,3:4,5-Bis-O-(1-methylethylidene)-beta-D-fructopyranose sulfamate and related compounds” (1987):

What was measured:
Format in all cases: functional
Mus musculus [1] = experiment: Anticonvulsant activity by using a standard maximal electroshock test (MES) in mice, by intraperitoneal administration of the compound; details: ip
In short: (§1)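 Supramaximal electroshock: 50-mA current (60 Hz, 0.20 s) via corneal electrodes induced hind-limb tonic extension; inhibition of this component scored as activity. Mice dosed ip and/or po in aqueous solution or suspension (ca. 0.1% Tween 80, distilled water). Tested at 30, 60, 120 and 240 min (sometimes 45 min); ten mice per time point.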

Mus musculus [2] = experiment: Anticonvulsant activity following p.o. administration by standard maximal electroshock test in mice.; details: po; in short: as §1
Mus musculus [3] = experiment: Anticonvulsant activity was determined as percentage of block of the hind-limb tonic-extensor seizure caused by application of an electric shock to mice via corneal electrodes at 30 min by 100 mg/kg intraperitoneal dose; in short: as §1
Mus musculus [4] = experiment: Anticonvulsant activity was determined as percentage of block of the hind-limb tonic-extensor seizure caused by application of an electric shock to mice via corneal electrodes at 60 min by 100 mg/kg intraperitoneal dose; in short: as §1
Mus musculus [5] = experiment: Anticonvulsant activity was determined as percentage of block of the hind-limb tonic-extensor seizure caused by application of an electric shock to mice via corneal electrodes at 60 min by 200 mg/kg peroral dose; details: route oral; in short: as §1
Mus musculus [6] = experiment: Anticonvulsant activity was determined as percentage of block of the hind-limb tonic-extensor seizure caused by application of an electric shock to mice via corneal electrodes at 120 min by 100 mg/kg intraperitoneal dose; in short: as §1
Mus musculus [7] = experiment: Anticonvulsant activity was determined as percentage of block of the hind-limb tonic-extensor seizure caused by application of an electric shock to mice via corneal electrodes at 120 min by 200 mg/kg peroral dose; details: route oral; in short: as §1
Mus musculus [8] = experiment: Anticonvulsant activity was determined as percentage of block of the hind-limb tonic-extensor seizure caused by application of an electric shock to mice via corneal electrodes at 240 min by 200 mg/kg peroral dose; details: route oral; in short: as §1
Mus musculus [9] = experiment: Percentage block of the hind-limb tonic-extensor seizure was determined after application of an electric shock to mice for 30 min followed by 200 mg/kg peroral dose; details: route oral; in short: as §1
Mus musculus [10] = experiment: Anticonvulsant activity was determined as percentage of block of the hind-limb tonic-extensor seizure caused by application of an electric shock to mice via corneal electrodes at 240 min by 100 mg/kg intraperitoneal dose; in short: as §1
Mus musculus [11] = experiment: Percentage block of the hind-limb tonic-extensor seizure was determined after application of an electric shock to mice for 60 min followed by 40 mg/kg peroral dose; details: route oral
In short: (§2)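 Mouse MES test: supramaximal seizure from a 50-mA current (60 Hz, 0.20-s) through corneal electrodes. […] Ten mice per time point. Compound given in aqueous solution or in suspension in ca. 0.1% Tween 80 and distilled water. Free food and water except during testing.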

Mus musculus [12] = experiment: Percentage block of the hind-limb tonic-extensor seizure was determined after application of an electric shock to mice for 30 min followed by 40 mg/kg peroral dose; details: route oral; in short: as §1
Mus musculus [13] = experiment: Percentage block of the hind-limb tonic-extensor seizure was determined after application of an electric shock to mice for 120 min followed by 40 mg/kg peroral dose; details: route oral; in short: as §1
Mus musculus [14] = experiment: Percentage block of the hind-limb tonic-extensor seizure was determined after application of an electric shock to mice for 240 min followed by 40 mg/kg peroral dose; details: route oral; in short: as §1
Mus musculus [15] = experiment: Anticonvulsant activity by using a standard maximal electroshock test (MES) in mice, by intraperitoneal administration of the compound; Range 50-100 mg/kg; details: ip; in short: as §1
Mus musculus [16] = experiment: Percentage block of the hind-limb tonic-extensor seizure was determined after application of an electric shock to mice for 60 min followed by 100 mg/kg intraperitoneal dose; in short: as §1
Mus musculus [17] = experiment: Percentage block of the hind-limb tonic-extensor seizure was determined after application of an electric shock to mice for 120 min followed by 100 mg/kg intraperitoneal dose; in short: as §1
Mus musculus [18] = experiment: Percentage block of the hind-limb tonic-extensor seizure was determined after application of an electric shock to mice for 120 min followed by 200 mg/kg peroral dose; details: route oral; in short: as §1
Mus musculus [19] = experiment: Percentage block of the hind-limb tonic-extensor seizure was determined after application of an electric shock to mice for 30 min followed by 100 mg/kg intraperitoneal dose; in short: as §1
Mus musculus [20] = experiment: Percentage block of the hind-limb tonic-extensor seizure was determined after application of an electric shock to mice for 240 min followed by 100 mg/kg intraperitoneal dose; in short: as §1
Mus musculus [21] = experiment: Percentage block of the hind-limb tonic-extensor seizure was determined after application of an electric shock to mice for 240 min followed by 200 mg/kg peroral dose; details: route oral; in short: as §1
Mus musculus [22] = experiment: Percentage block of the hind-limb tonic-extensor seizure was determined after application of an electric shock to mice for 60 min followed by 200 mg/kg peroral dose; details: route oral; in short: as §2

Question: Which ED50 (Mus musculus [1]) does the source give for `NS(=O)(=O)OCC1COC2(CCCCC2)O1` (centres undefined) here?
Answer: Its ED50 is 169 mg/kg.

Question: And the ED50 (Mus musculus [2])?
Answer: The ED50 was about 150 mg/kg.

Question: What about the Block (Mus musculus [3]) of the same compound?
Answer: Its Block is 30%.

Question: And the Block (Mus musculus [4])?
Answer: The Block was 10%.

Question: What about the Block (Mus musculus [5]) of the same compound?
Answer: Its Block is 30%.

Question: And the Block (Mus musculus [6])?
Answer: The Block was 0%.

Question: What about the Block (Mus musculus [7]) of the same compound?
Answer: The Block was 20%.

Question: What about the Block (Mus musculus [8]) of the same compound?
Answer: The Block was 10%.

Question: And the Block (Mus musculus [9])?
Answer: Its Block is 70%.

Question: What about the Block (Mus musculus [10]) of the same compound?
Answer: The Block was 0%.

Question: What does the source list for `NS(=O)(=O)Cc1noc2ccccc12` [ZONISAMIDE]?
Answer: Block (Mus musculus [11]): 40%; Block (Mus musculus [12]): 20%; Block (Mus musculus [13]): 40%; Block (Mus musculus [14]): 50%

Question: What does the source list for `CNS(=O)(=O)OC[C@@]12OC[C@H]3OC(C)(C)OC3C1OC(C)(C)O2` (some centres undefined)?
Answer: ED50 (Mus musculus [15]): 50 mg/kg; ED50 (Mus musculus [2]): 200 mg/kg; Block (Mus musculus [16]): 90%; Block (Mus musculus [17]): 80%; Block (Mus musculus [18]): 100%; Block (Mus musculus [19]): 30%; Block (Mus musculus [9]): 20%; Block (Mus musculus [20]): 30%; Block (Mus musculus [21]): 100%; Block (Mus musculus [22]): 70%
